FXIIa inh: factor XIIa (human) inhibition; purified FXIIa, Boc-QGR-AMC fluorogenic substrate, 2 h; inhibition, % at 5 µM; hit rate 0.3% among 220,000; in the data active = inhibition above about 40%;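 note: 0% = enzyme with no compound and 100% = blank without enzyme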
Target sequence (P00748 20-372 limits assumed): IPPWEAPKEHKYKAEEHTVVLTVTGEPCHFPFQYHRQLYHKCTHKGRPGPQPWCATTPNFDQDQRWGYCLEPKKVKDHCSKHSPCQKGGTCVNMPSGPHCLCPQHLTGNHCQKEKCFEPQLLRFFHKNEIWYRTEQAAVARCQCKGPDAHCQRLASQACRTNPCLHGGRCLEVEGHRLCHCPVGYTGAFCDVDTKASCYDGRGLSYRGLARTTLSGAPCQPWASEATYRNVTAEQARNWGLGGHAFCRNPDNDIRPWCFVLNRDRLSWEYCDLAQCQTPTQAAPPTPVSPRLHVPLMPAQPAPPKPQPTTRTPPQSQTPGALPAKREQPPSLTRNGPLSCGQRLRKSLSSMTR
Target sequence (P00748 373-615 limits assumed): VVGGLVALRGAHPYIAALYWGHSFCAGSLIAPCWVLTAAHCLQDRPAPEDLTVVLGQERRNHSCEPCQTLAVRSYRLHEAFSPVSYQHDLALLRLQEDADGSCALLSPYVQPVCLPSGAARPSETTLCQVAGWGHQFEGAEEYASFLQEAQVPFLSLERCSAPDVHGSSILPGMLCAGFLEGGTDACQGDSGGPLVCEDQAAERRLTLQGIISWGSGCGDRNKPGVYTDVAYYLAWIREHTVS
FXIa inh 1536: inhibitors of human coagulation factor XIa. purified FXIa, Boc-Glu-Ala-Arg-AMC fluorogenic substrate. hit rate 0.14% among 220,000. inhibition, % at 5 µM. P03951. AID 798;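 active = inhibition of at least 40%; inactive = inhibition below 40%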;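 note: fluorescence of freed AMC excited at 355 nm; 0% = enzyme without compound and 100% = no enzyme blank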
KLK5 inh: inhibitors of human kallikrein 5 | recombinant hK5, fluorogenic AMC substrate cleavage | inhibition, % at 5 µM | hit rate 0.59% among 210,000;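 active = inhibition of 40% or more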;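 note: 0% = enzyme controls without compound and 100% = no-enzyme blanks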
thrombin 1536: thrombin (human) inhibition. P00734. alpha-thrombin, Boc-VPR-AMC fluorogenic substrate cleavage. AID 1046. inhibition, % at 5 µM. hit rate 0.26% among 220,000;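 active = inhibition at or above 40%; inactive = inhibition below 40%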;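 note: 0% = enzyme with no compound and 100% = wells without enzyme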
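Material: human alpha-thrombin protein. Incubation: reaction at ambient temperature. Technique: fluorescence of released AMC, ex 355 nm, em 460 nm. Control set: no-compound enzyme wells and no-enzyme blanks. Also added: Boc-VPR-AMC substrate, 15 µM final. Buffer or medium: pH 7.5 Tris (50 mM) with NaCl 150 mM, Tween 20 0.05%.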
* = called active by the depositor; nt = no result shown. Rows were chosen to be rich in hits. Some 1% of all compounds tested hit in one or more screens of this group.

SMILES	FXIIa inh	FXIa inh 1536	KLK5 inh	thrombin 1536
COc1cccc(-c2cc(C(=O)Nc3c(C)nn(Cc4ccccc4)c3C)no2)c1	9.6	9.7	55.4*	41.2*
O=C(O)CCSc1nnc(COc2cccc3ccccc23)n1-c1cccc(Cl)c1	12.0	7.6	0.0	nt
CCOc1ccc(-n2c(SCC(=O)Nc3cc(C)on3)nc3c([nH]c4ccccc43)c2=O)cc1	23.0	23.9	2.3	-1.3
COc1cccc(Nc2ccccc2C(=O)O)c1	12.9	5.3	-4.4	6.7
c1cncc(-c2csc(NCc3ccco3)n2)c1	45.7*	15.3	11.2	1.4
COc1cc(OC)nc(NC(=S)NC(=O)c2ccccc2)n1	3.2	-0.8	-12.5	-1.6
Cn1c(-c2ccccc2)cnc1SCC(N)=O	58.8*	10.2	2.8	-1.0
CCOC(=O)C1CCN(C(=O)c2ccccc2NS(=O)(=O)c2ccc(F)cc2)CC1	12.5	2.7	-20.3	-1.3
COc1ccc(N2C(=O)CSC2c2cccc(OC)c2OC)cc1 (stereo not given)	16.8	8.2	39.1	42.3*
O=C(COC(=O)c1ncc(Cl)c(Cl)c1Cl)Nc1ccccc1OC(F)F	1.4	-4.2	-3.0	-5.3
CCOP(=O)(OCC)C(Nc1ccc(C)cc1)c1ccco1 (stereo not given)	8.1	-3.1	-26.1	3.3
COc1ccc(N2CCN(c3ccc(NC(=O)C4CCCCC4)cc3C#N)CC2)cc1	7.2	0.1	3.4	-1.9
Oc1ccc(-c2nc3ccccc3s2)cc1	-1.0	-7.1	-8.1	41.9*
O=C(COC(=O)COc1ccccc1Cl)Nc1ccccc1OC(F)F	99.9*	-4.3	26.1	22.2
O=C(Nc1cnn(Cc2ccc(Cl)cc2)c1)c1ccc([N+](=O)[O-])cc1	18.4	6.8	-19.4	1.3
CCCc1cc(=O)n2[nH]cnc2n1	21.6	18.0	-3.6	-0.7
COc1ccc(-n2c3c(cc(C(=O)N4CCC(C)CC4)c2=O)C(=O)CC(C)(C)C3)cc1	8.6	1.4	-0.9	-6.2
CCc1nnc(NC(=O)CCC(=O)NCCc2ccc(OC)c(OC)c2)s1	5.4	-7.1	-16.8	-10.0
CCCOP(=O)(c1ccc(N(C)C)cc1)C(O)c1ccncc1 (stereo not given)	14.6	10.9	15.0	66.5*
Cc1nn(-c2ccccc2)c(N)c1C(O)(C(F)(F)F)C(F)(F)F	23.8	5.0	41.8*	26.1
CSc1ccc(CN2CCN(C(=O)c3ccncc3)CC2)cc1	7.1	0.8	2.2	2.5
O=C(O)CCC(=O)Nc1ccccc1C(=O)NCCc1ccccc1	-0.4	-0.7	-16.1	-8.8
CCOC(=O)c1ccc(NC(=O)NC2CCN(CC(=O)NCc3ccc4c(c3)OCO4)CC2)cc1	13.7	9.8	30.2	43.3*
Nc1nc(-c2ccco2)nn1C(=O)CCc1ccccc1	18.6	-0.1	-10.7	92.8*
CN1CCN(NS(=O)(=O)c2cccs2)CC1	14.4	6.5	-20.8	-1.6
SMILES	FXIIa inh	FXIa inh 1536	KLK5 inh	thrombin 1536
O=c1cc(O)c2c(=O)n(-c3ccccc3)c3c(c2o1)CCCCC3	11.6	2.5	-17.9	-10.2
COCCSc1nnc(NC(=O)C2CC(=O)N(c3ccc(OC)cc3)C2)s1 (stereo not given)	12.5	-1.5	2.1	-1.6
CCc1nc2ccccc2c(C(=O)OCC(=O)C(C)(C)C)c1C	27.4	29.2	31.9	46.8*
O=[N+]([O-])c1cncc([N+](=O)[O-])c1Nc1ccccc1Cl	44.1*	30.1	16.0	11.5
Cc1ccc(C2=NN(S(=O)(=O)c3ccccc3)C(c3ccccc3O)C2)cc1 (stereo not given)	102.7*	32.8	29.4	20.5
CCC(NC(=O)CCl)c1ccc(C)cc1 (stereo not given)	10.9	-1.3	-3.8	-0.8
O=C(O)CCN1C(=O)C2C3c4ccccc4C(c4ccccc43)[C@@H]2C1=O (stereo not given in full)	46.0*	30.8	29.7	23.3
COc1cccc(/C=N/NC(=O)c2[nH]c(C)c(C(=O)N/N=C/c3cccc(OC)c3O)c2C)c1O	18.6	40.3*	-158.8	2.6
Cc1noc(C)c1COc1ccc(C(=O)NCCc2ccccn2)cc1	0.9	-5.1	-11.4	-19.5
COc1ccc(C(=O)NC(=S)N2CCCCC2)cc1	33.4	16.9	43.6*	19.3
C=CCn1c(SCc2ccc(OC)cc2)nnc1-c1cccnc1	8.0	2.6	49.6*	21.7
O=c1cc(CN2CCN(c3ccc(F)cc3)CC2)c2cc3c(cc2o1)CCCC3	27.0	18.4	40.3*	17.0
Cc1nnc(SCc2cccc(Oc3ccccc3)c2)n1N	-1.4	2.8	58.8*	26.3
CCC(=O)Nc1ccc(C(=O)CSc2nc3ccccc3cc2CC)cc1	21.2	0.9	59.6*	104.4*

Screens from PubChem.
